# The source made the active and inactive calls. The calls are words filed in the database; no cut-off is given here.
# How the values were obtained:
# [1] = Antiinflammatory activity in rat PMNC assessed as inhibition of platelet-activating factor-induced beta-glucuronidase release; format: functional
# Procedure, shortened: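 In vitro assay on rat polymorphonuclear leukocytes stimulated with platelet-activating factor; β-glucuronidase release was measured, with a positive control run alongside. Inhibitory potency is reported as IC50 in µM.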
# A2780 = test: Cytotoxicity against human A2780 cells; format: functional, cell-based
# Procedure, shortened: (§1)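 Cytotoxicity against a panel of six human tumor lines (A549, Bel-7402, BGC-823, HCT-8, HCT-116, A2780) was measured in vitro by MTT assay.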
# BGC-823 = test: Cytotoxicity against human BGC823 cells; format: functional, cell-based; procedure, shortened: as §1
# A549 = test: Cytotoxicity against human A549 cells; format: functional, cell-based; procedure, shortened: as §1
# HCT-8 = test: Cytotoxicity against human HCT8 cells; format: functional, cell-based; procedure, shortened: as §1
# HCT-116 = test: Cytotoxicity against human HCT116 cells; format: functional, cell-based; procedure, shortened: as §1
# Bel-7402 = test: Cytotoxicity against human Bel7402 cells; format: functional, cell-based; procedure, shortened: as §1
IC50 [1],SMILES,inhibition (A2780),inhibition (BGC-823),inhibition (A549),inhibition (HCT-8),inhibition (HCT-116),inhibition (Bel-7402)
2.35 µM,C[C@@H]1C(=O)O[C@H]2[C@H](O)[C@@]34[C@H]5C[C@@H](C(C)(C)C)[C@]36[C@@H](OC(=O)[C@@H]6O)O[C@@]4(C(=O)O5)[C@@]12O [GINKOLIDE B],–,–,–,–,–,–
–,O=C1N2[C@H]3[C@H](C[C@]24SS[C@]12C[C@H]1[C@@H]([C@@H](O)CC[C@@H]1O)N2C4=O)[C@@H](O)CC[C@@H]3O,inactive,inactive,inactive,inactive,inactive,inactive
–,CS[C@@]12C[C@H]3[C@@H]([C@@H](O)CC[C@@H]3O)N1C(=O)[C@]1(SC)C[C@H]3[C@@H]([C@@H](O)CC[C@@H]3O)N1C2=O,inactive,inactive,inactive,inactive,inactive,inactive
–,CS[C@@]12C[C@H]3C(=O)C=C[C@H](O)[C@H]3N1C(=O)[C@]1(SC)C[C@H]3C(=O)CC[C@H](O)[C@H]3N1C2=O,inactive,inactive,inactive,inactive,inactive,inactive
–,CS[C@@]12C[C@H]3C(=O)CC[C@H](O)[C@H]3N1C(=O)[C@]1(SC)C[C@H]3[C@@H]([C@@H](O)CC[C@@H]3O)N1C2=O,inactive,inactive,inactive,inactive,inactive,inactive
–,O=C1C[C@@H]2SS[C@@]34C[C@@H]1[C@@H]([C@H]2O)N3C(=O)[C@@]12C[C@H]3C(=O)C[C@H](SS1)[C@H](O)[C@H]3N2C4=O,inactive,inactive,inactive,inactive,inactive,inactive
3.07 µM,CS[C@@]12C[C@H]3C(=O)CC[C@H](O)[C@H]3N1C(=O)[C@]1(SC)C[C@H]3C(=O)CC[C@H](O)[C@H]3N1C2=O [EPICOCCIN G],inactive,inactive,inactive,inactive,inactive,inactive
4.16 µM,CS[C@@]12C[C@H]3C(=O)CC[C@H](O)[C@H]3N1C(=O)[C@@]13C[C@H]4C(=O)C[C@@H](SS1)[C@H](O)[C@H]4N3C2=O [EPICOCCIN M],inactive,inactive,inactive,inactive,inactive,inactive
–,CS[C@@]12C[C@H]3C(=O)CC[C@H](O)[C@H]3N1C(=O)[C@@]13C[C@H]4C(=O)C[C@@H](S1)[C@H](O)[C@H]4N3C2=O,inactive,inactive,inactive,inactive,inactive,inactive
–,CS[C@@]12C[C@H]3[C@@H]([C@@H](O)CC[C@@H]3O)N1C(=O)[C@@]13C[C@H]4C(=O)C[C@@H](S1)[C@H](O)[C@H]4N3C2=O,inactive,inactive,inactive,inactive,inactive,inactive
–,CS[C@@]12CC3=CC=C[C@H](O)[C@H]3N1C(=O)[C@]13C[C@@]4(O)[C@H](C=C[C@H](O)[C@H]4N1C2=O)S3,inactive,inactive,inactive,inactive,inactive,inactive
1.98 µM,O=C1C[C@H]2S[C@@]34C[C@@H]1[C@@H]([C@H]2O)N3C(=O)[C@@]12C[C@H]3C(=O)[C@@H](S1)[C@H](O)[C@H](O)[C@H]3N2C4=O [EPICOCCIN E],inactive,inactive,inactive,inactive,inactive,inactive
–,CS[C@@]12C[C@H]3C(=O)C[C@H](O)[C@H](O)[C@H]3N1C(=O)[C@@]13C[C@H]4C(=O)C[C@@H](SS1)[C@H](O)[C@H]4N3C2=O,inactive,inactive,inactive,inactive,inactive,inactive
–,O=C1C[C@H]2SS[C@@]34C[C@@H]1[C@@H]([C@H]2O)N3C(=O)[C@]12C[C@H]3C(=O)[C@H](C[C@H](O)[C@H]3N1C4=O)S2,inactive,inactive,inactive,inactive,inactive,inactive
–,O=C1N[C@@H](Cc2ccccc2)C(=O)N[C@H]1Cc1ccccc1,inactive,inactive,inactive,inactive,inactive,inactive
–,O=C1C[C@H]2SS[C@@]34C[C@@H]1[C@@H]([C@H]2O)N3C(=O)[C@@]12C[C@H]3C(=O)C[C@@H](S1)[C@H](O)[C@H]3N2C4=O,inactive,inactive,inactive,inactive,inactive,inactive
–,O=C1C[C@@H]2SS[C@@]34C[C@@H]1[C@@H]([C@H]2O)N3C(=O)[C@@]12C[C@H]3C(=O)[C@H](S1)[C@H](O)[C@H](O)[C@H]3N2C4=O,inactive,inactive,inactive,inactive,inactive,inactive
4.95 µM,CCO[C@@H]1[C@H](O)[C@@H]2[C@H]3C[C@@]4(S[C@@H]1C3=O)C(=O)N1[C@@H]3[C@@H](O)[C@H]5CC(=O)[C@@H]3C[C@@]1(SS5)C(=O)N24 [EPICOCCIN S],inactive,inactive,inactive,inactive,inactive,inactive
–,O=C1C[C@H]2SS[C@@]34C[C@@H]1[C@@H]([C@H]2O)N3C(=O)[C@@]12C[C@H]3C(=O)[C@@H](S1)[C@@H](O)[C@H](O)[C@H]3N2C4=O,inactive,inactive,inactive,inactive,inactive,inactive
–,O=C1CC[C@H](O)[C@H]2[C@H]1C[C@@]13SS[C@]4(C[C@H]5[C@@H]([C@@H](O)CC[C@@H]5O)N4C1=O)C(=O)N23,inactive,inactive,inactive,inactive,inactive,inactive
